Results published in ChEMBL document CHEMBL1152506, “Characterization and synthetic application of a novel beta1,3-galactosyltransferase from Escherichia coli O55:H7” (Bioorg Med Chem, 2009).
Activity calls are given as the source filed them. The rule behind the calls is not given here.

Legend:
[1] = biological target: T1, Putative glycosyltransferase (Escherichia coli O55:H7) (UniProt B1B4J9); experiment: Activity of Escherichia coli O55:H7 glycosyltransferase WbgO relative to GlcNAc
T1 sequence (whole entry): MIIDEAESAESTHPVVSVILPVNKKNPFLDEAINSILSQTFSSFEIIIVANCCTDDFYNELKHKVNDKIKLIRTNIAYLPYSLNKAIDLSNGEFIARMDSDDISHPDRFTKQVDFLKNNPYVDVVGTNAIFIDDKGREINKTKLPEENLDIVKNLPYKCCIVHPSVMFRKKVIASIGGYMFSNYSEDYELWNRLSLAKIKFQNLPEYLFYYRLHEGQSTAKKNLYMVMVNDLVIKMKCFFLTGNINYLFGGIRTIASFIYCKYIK
Summary of the method: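 GST-fused WbgO made in E. coli BL21(DE3) and purified on glutathione resin. Assayed in 50 µL of 50 mM HEPES pH 7.0 with 5 mM MnCl2, 0.3 mM UDP-Gal plus UDP-[6-3H]Gal (10,000 cpm), 2 mM acceptor and 4 µg enzyme, 37 °C for 1 h. Control omitted the acceptor. Incorporated 3H was read by liquid scintillation counting and expressed relative to GlcNAc.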

[2] = biological target: T1, Putative glycosyltransferase (Escherichia coli O55:H7); experiment: Activity of Escherichia coli O55:H7 glycosyltransferase WbgO
Summary of the method: (§1)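 Apparent kinetics for purified GST-WbgO, using the radioactive UDP-[6-3H]Gal transfer assay with scintillation counting. The acceptor (GlcNAc, GalNAc or lacto-N-triose) was varied at 0.1, 0.2, 0.5, 1 and 2 mM with UDP-Gal fixed at 1 mM. UDP-Gal was varied at 0.1–2 mM with 20 mM GlcNAc. Base buffer was HEPES pH 7.0 with 5 mM MnCl2.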

[3] = substrate: CC(=O)N[C@@H]1[C@@H](O)[C@@H](O)[C@@H](CO)O[C@H]1O; experiment: (§2) Activity of Escherichia coli O55:H7 glycosyltransferase WbgO by Lineweaver-Burke analysis; summary of the method: as §1
[4] = substrate: CC(=O)N[C@@H]1[C@@H](O)[C@H](O)[C@@H](CO)O[C@H]1O; experiment: as §2; summary of the method: as §1
[5] = substrate: CC(=O)N[C@H]1[C@H](O[C@H]2[C@@H](O)[C@@H](CO)O[C@@H](O[C@H]3[C@H](O)[C@@H](O)[C@H](O)O[C@@H]3CO)[C@@H]2O)O[C@H](CO)[C@@H](O)[C@@H]1O[C@@H]1O[C@H](CO)[C@H](O)[C@H](O)[C@H]1O; experiment: as §2; summary of the method: as §1
[6] = substrate: CC(=O)N[C@@H]1[C@@H](O)[C@@H](O)[C@@H](CO)O[C@H]1O; experiment: (§3) Ratio of Kcat to Km for Escherichia coli O55:H7 glycosyltransferase WbgO by Lineweaver-Burke analysis; summary of the method: as §1
[7] = substrate: CC(=O)N[C@@H]1[C@@H](O)[C@H](O)[C@@H](CO)O[C@H]1O; experiment: as §3; summary of the method: as §1
[8] = substrate: CC(=O)N[C@H]1[C@H](O[C@H]2[C@@H](O)[C@@H](CO)O[C@@H](O[C@H]3[C@H](O)[C@@H](O)[C@H](O)O[C@@H]3CO)[C@@H]2O)O[C@H](CO)[C@@H](O)[C@@H]1O[C@@H]1O[C@H](CO)[C@H](O)[C@H](O)[C@H]1O; experiment: as §3; summary of the method: as §1

CC(=O)N[C@H]1[C@H](Oc2ccc([N+](=O)[O-])cc2)O[C@H](CO)[C@@H](O)[C@@H]1O
Activity [1]: 73%

CC(=O)N[C@H]1[C@H](O[C@H]2[C@@H](O)[C@@H](CO)O[C@@H](O[C@H]3[C@H](O)[C@@H](O)[C@H](O)O[C@@H]3CO)[C@@H]2O)O[C@H](CO)[C@H](O)[C@@H]1O
Activity [1]: 16%

CC(=O)N[C@@H]1[C@@H](O)[C@H](O)[C@@H](CO)O[C@H]1O
Activity [1]: 100%
Activity [2]: Active

CC(=O)N[C@@H]1[C@@H](O)[C@@H](O)[C@@H](CO)O[C@H]1O
Activity [1]: 43%
Activity [2]: Active

B1: Putative glycosyltransferase (Escherichia coli O55:H7), B1B4J9 (protein)
chain: MIIDEAESAESTHPVVSVILPVNKKNPFLDEAINSILSQTFSSFEIIIVANCCTDDFYNELKHKVNDKIKLIRTNIAYLPYSLNKAIDLSNGEFIARMDSDDISHPDRFTKQVDFLKNNPYVDVVGTNAIFIDDKGREINKTKLPEENLDIVKNLPYKCCIVHPSVMFRKKVIASIGGYMFSNYSEDYELWNRLSLAKIKFQNLPEYLFYYRLHEGQSTAKKNLYMVMVNDLVIKMKCFFLTGNINYLFGGIRTIASFIYCKYIK
Km [3]: 327 µM
Vmax [3]: 120 pmol/min
kcat [3]: 0.0285 s⁻¹
Km [4]: 323 µM
Vmax [4]: 179 pmol/min
kcat [4]: 0.0425 s⁻¹
Km [5]: 55 µM
Vmax [5]: 176 pmol/min
kcat [5]: 0.0417 s⁻¹
kcat/Km [6]: 87.2 M⁻¹ s⁻¹
kcat/Km [7]: 132 M⁻¹ s⁻¹
kcat/Km [8]: 278 M⁻¹ s⁻¹
